Source: ChEMBL document CHEMBL1155661, “Bioactive steroids from the whole herb of Euphorbia chamaesyce” (J Nat Prod, 2000)

Assays:
Assay type in all cases: cell-based
Raji [1] = test: Inhibition of 12-O-tetradecanoylphorbol-13-acetate induced EBV-early antigen activation in human Raji cells assessed as EA induction at 10 molar ratio by immunofluorescence assay relative to TPA; design: scale not given: the % may be the effect or the level left; settings: human gammaherpesvirus 4
How it was run: (§1)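 Cells at 1 × 10⁶/mL were incubated 48 h at 37 °C with n-butyric acid (4 mM) and TPA (32 pmol, 20 ng/mL) in DMSO, plus compound in DMSO dosed as mol ratio to TPA. EA-positive cells in smears were detected by indirect immunofluorescence with high-titer EBV-EA-positive nasopharyngeal carcinoma patient sera. At least 500 cells were counted, experiments were run twice, and values are expressed relative to TPA alone (100%).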

Raji [2] = test: Inhibition of 12-O-tetradecanoylphorbol-13-acetate induced EBV-early antigen activation in human Raji cells assessed as EA induction at 100 molar ratio by immunofluorescence assay relative to TPA; design: scale not given: the % may be the effect or the level left; settings: human gammaherpesvirus 4; how it was run: as §1
Raji [3] = test: Inhibition of 12-O-tetradecanoylphorbol-13-acetate induced EBV-early antigen activation in human Raji cells assessed as EA induction at 500 molar ratio by immunofluorescence assay relative to TPA; design: scale not given: the % may be the effect or the level left; settings: human gammaherpesvirus 4; how it was run: as §1
Raji [4] = test: Inhibition of 12-O-tetradecanoylphorbol-13-acetate induced EBV-early antigen activation in human Raji cells assessed as EA induction at 1000 molar ratio by immunofluorescence assay relative to TPA; design: scale not given: the % may be the effect or the level left; settings: human gammaherpesvirus 4; how it was run: as §1
[5] = Cytotoxicity against human Raji cells assessed as cell viability at 1000 molar ratio; settings: read-out: Activity

| Structure (SMILES) | Activity (Raji [1]) [%] | Activity (Raji [2]) [%] | Activity (Raji [3]) [%] | Activity (Raji [4]) [%] | viability at 1000 molar ratio [5] [%] |
| --- | --- | --- | --- | --- | --- |
| C=C(CC[C@@H](C)[C@H]1CC[C@@]2(C)C3=C(C(=O)C[C@]12C)[C@@]1(C)CC[C@H](O)[C@@H](C)[C@@H]1CC3=O)C(C)C | 91.9 | 70.4 | 22.5 | 0 | 70 |
| C=C(CC[C@@H](C)[C@H]1CC[C@@]2(C)C3=C(C(=O)C[C@]12C)[C@@]1(C)CC[C@H](O)[C@@H](C)[C@@H]1CC3)C(C)C | 92.8 | 72.4 | 23.6 | 0 | 70 |
| C=C(CC[C@@H](C)[C@H]1CC[C@@]2(C)C3=C(CC[C@]12C)[C@@]1(C)CC[C@H](O)[C@@H](C)[C@@H]1CC3)C(C)C [OBTUSIFOLIOL] | 95.8 | 77.4 | 30.2 | 0 | 70 |
| CC1(C)CC[C@]2(C(=O)O)CC[C@]3(C)C(=CC[C@@H]4[C@@]5(C)CC[C@H](O)C(C)(C)[C@@H]5CC[C@]43C)[C@@H]2C1 [OLEANOLIC_ACID] | 93.7 | 72.5 | 22.4 | 12.7 | 70 |
| C=C(CC[C@@H](C)[C@H]1CC[C@@]2(C)C3=CC[C@H]4[C@H](C)[C@@H](O)CC[C@]4(C)C3=CC[C@]12C)C(C)C | 92.4 | 74.9 | 27.3 | 0 | 70 |
